Laboratory results taken from ChEMBL document CHEMBL2203146, “Search for anticonvulsant and analgesic active derivatives of dihydrofuran-2(3H)-one” (Bioorg Med Chem, 2012).
Active and inactive are the calls of the source.

Columns and labels:
Mus musculus [1] = assay: Anticonvulsant activity in albino CF1 mouse assessed as protection against subcutaneous metrazol-induced seizures at 30 to 300 mg/kg, ip after 0.5 to 4 hrs; format: functional, organism-based
In short: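 CF No. 1 male mice dosed ip at 30, 100 or 300 mg/kg (saline or 0.5% methylcellulose), then given pentetrazole 85 mg/kg sc as 0.5% solution in posterior midline. Watched 30 min. Protection means no threshold seizure (single clonic spasm episode of at least 5 s). Expressed as protected/tested.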

Mus musculus [2] = assay: Neurotoxicity in albino CF1 mouse assessed as minimal motor impairment at 300 mg/kg, ip after 4 hrs by rotorod test; format: toxicity, organism-based; set-up: dose 300 mg/kg, route intraperitoneal; conditions: in vivo
In short: (§1)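 Rotarod in male CF No. 1 mice after ip dosing (30, 100, 300 mg/kg; saline or 0.5% methylcellulose) at 15–240 min. Knurled plastic rod, 1-inch diameter, 6 rpm. Toxicity means failing to stay on for 1 min on three successive attempts. Recorded as toxic/tested.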

Mus musculus [3] = assay: Neurotoxicity in albino CF1 mouse assessed as minimal motor impairment at 300 mg/kg, ip after 0.5 hr by rotorod test; format: toxicity, organism-based; set-up: dose 300 mg/kg, route intraperitoneal; conditions: in vivo; in short: as §1
Mus musculus [4] = assay: Neurotoxicity in albino CF1 mouse assessed as minimal motor impairment at 100 mg/kg, ip after 4 hrs by rotorod test; format: toxicity, organism-based; set-up: dose 100 mg/kg, route intraperitoneal; conditions: in vivo; in short: as §1
Mus musculus [5] = assay: Neurotoxicity in albino CF1 mouse assessed as minimal motor impairment at 100 mg/kg, ip after 1 hr by rotorod test; format: toxicity, organism-based; set-up: dose 100 mg/kg, route intraperitoneal; conditions: in vivo; in short: as §1
Mus musculus [6] = assay: Neurotoxicity in albino CF1 mouse assessed as minimal motor impairment at 100 mg/kg, ip after 0.5 hr by rotorod test; format: toxicity, organism-based; set-up: dose 100 mg/kg, route intraperitoneal; conditions: in vivo; in short: as §1
Mus musculus [7] = assay: Neurotoxicity in albino CF1 mouse assessed as minimal motor impairment at 100 mg/kg, ip after 0.25 hr by rotorod test; format: toxicity, organism-based; set-up: dose 100 mg/kg, route intraperitoneal; conditions: in vivo; in short: as §1
Mus musculus [8] = assay: Anticonvulsant activity in albino CF1 mouse assessed as protection against maximal electroshock-induced seizures at 300 mg/kg, ip after 4 hrs; format: functional, organism-based; set-up: dose 300 mg/kg
In short: (§2)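 Male albino CF No. 1 mice (18–25 g) dosed ip at 30, 100 and 300 mg/kg in saline or 0.5% methylcellulose, tested 15, 30, 60 and 240 min after dosing. Maximal electroshock seizures elicited with 60-cycle alternating current. Scored as animals protected/animals tested, small qualitative groups.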

Mus musculus [9] = assay: Anticonvulsant activity in albino CF1 mouse assessed as protection against maximal electroshock-induced seizures at 300 mg/kg, ip after 0.5 hr; format: functional, organism-based; set-up: dose 300 mg/kg; in short: as §2
Mus musculus [10] = assay: Anticonvulsant activity in albino CF1 mouse assessed as protection against maximal electroshock-induced seizures at 100 mg/kg, ip after 4 hrs; format: functional, organism-based; set-up: dose 100 mg/kg; in short: as §2
Mus musculus [11] = assay: Anticonvulsant activity in albino CF1 mouse assessed as protection against maximal electroshock-induced seizures at 100 mg/kg, ip after 1 hr; format: functional, organism-based; set-up: dose 100 mg/kg; in short: as §2
Mus musculus [12] = assay: Anticonvulsant activity in albino CF1 mouse assessed as protection against maximal electroshock-induced seizures at 100 mg/kg, ip after 0.5 hr; format: functional, organism-based; set-up: dose 100 mg/kg; in short: as §2
Mus musculus [13] = assay: Anticonvulsant activity in albino CF1 mouse assessed as protection against maximal electroshock-induced seizures at 100 mg/kg, ip after 0.25 hr; format: functional, organism-based; set-up: dose 100 mg/kg; in short: as §2
Mus musculus [14] = assay: […] activity in ip dosed albino CF1 mouse assessed as inhibition of phenylbenzoquinone-induced writhing administered after 30 mins prior challenge; format: functional
In short: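 Male Albino Swiss (CD-1) mice, 6-8 per dose. Compound given ip in 0.5% methylcellulose. 30 min later, 0.25 ml of 0.02% phenylbenzoquinone injected. After 5 min, writhes counted over 10 min. % effect = (vehicle mean − drug mean)/vehicle mean × 100. ED50 derived; Student's t-test.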

Mus musculus [15] = assay: Analgesic activity in albino CF1 mouse assessed as inhibition of heat-induced paw licking or jumping behaviour administered after 30 mins prior heat challenge by hot plate method; format: functional
Mus musculus [16] = assay: Anesthetic activity in […] assessed as latency in response to thermal stimuli administered as 2% solution, sc measured after 15 mins by modified tail immersion test; format: functional, albino CF1
Mus musculus [17] = assay: Anesthetic activity in albino CF1 mouse assessed as latency in response to thermal stimuli administered as 1% solution, sc measured after 15 mins by modified tail immersion test; format: functional
In short: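 Male Albino Swiss (CD-1) mice, 6-8 per group, tested at 1% and 2% compound concentration. Tail distal 3 cm immersed in water at 50 ± 0.5 °C 15 min after treatment. Tail-withdrawal latency recorded with a 20 s cutoff. Value is % difference in latency vs vehicle-treated mice. Mean ± SEM, Student's t-test.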

| SMILES | Activity (Mus musculus [1]) | Activity (Mus musculus [2]) | Activity (Mus musculus [3]) | Activity (Mus musculus [4]) | Activity (Mus musculus [5]) | Activity (Mus musculus [6]) | Activity (Mus musculus [7]) | Activity (Mus musculus [8]) | Activity (Mus musculus [9]) | Activity (Mus musculus [10]) | Activity (Mus musculus [11]) | Activity (Mus musculus [12]) | Activity (Mus musculus [13]) | ED50 (Mus musculus [14]) [mg/kg] | ED50 (Mus musculus [15]) [mg/kg] | Activity (Mus musculus [16]) [%] | Activity (Mus musculus [17]) [%] |
| --- | --- | --- | --- | --- | --- | --- | --- | --- | --- | --- | --- | --- | --- | --- | --- | --- | --- |
| C/C(NCc1ccccc1)=C1\CCOC1=O | inactive | Non-toxic | Non-toxic | Non-toxic | Non-toxic | Non-toxic | Non-toxic | inactive | Active | inactive | inactive | inactive | inactive |  |  |  |  |
| COc1ccc(CCN/C(C)=C2/CCOC2=O)cc1OC | inactive | Non-toxic | Non-toxic | Non-toxic | Non-toxic | Non-toxic | Non-toxic | inactive | Active | inactive | inactive | inactive | inactive |  |  |  |  |
| Cc1cccc(C)c1NC1CCOC1=O (configuration not stated) | inactive | Non-toxic | Non-toxic | Non-toxic |  | Non-toxic |  | inactive | inactive | inactive |  | inactive |  |  |  |  |  |
| CC1CC(N2CCN(c3ccccc3)CC2)C(=O)O1 (mixture of isomers) | inactive | Non-toxic | Toxic | Non-toxic | Non-toxic | Non-toxic | Non-toxic | inactive | Active | inactive | inactive | inactive | inactive |  |  |  |  |
| CC1CC(NCc2ccccc2)C(=O)O1.Cl (mixture of isomers) | inactive | Non-toxic | Non-toxic | Non-toxic |  | Non-toxic |  | inactive | inactive | inactive |  | inactive |  |  |  |  |  |
| O=C1OCCC1N1C(=O)c2ccccc2C1=O (racemic) | inactive | Non-toxic | Toxic | Non-toxic |  | Toxic |  | inactive | inactive | inactive |  | inactive |  | 4.5 | 33.9 |  |  |
| Cl.O=C1OCCC1N1CCOCC1 (racemic) | inactive | Non-toxic | Toxic | Non-toxic |  | Non-toxic |  | inactive | inactive | inactive |  | inactive |  | 5.4 | 9.9 |  |  |
| COc1ccccc1N1CCN(C2CCOC2=O)CC1 (racemic) | inactive | Non-toxic | Toxic | Non-toxic | Non-toxic | Non-toxic | Non-toxic | inactive | Active | inactive | inactive | inactive | inactive | 0.3 | 0.7 | 152 | 97 |
| COc1cccc(N2CCN(C3CCOC3=O)CC2)c1 (racemic) | inactive | Non-toxic | Non-toxic | Non-toxic |  | Non-toxic |  | inactive | Active | inactive |  | inactive |  | 3 | 3.2 | 75 | 6 |
| COc1ccc(N2CCN(C3CCOC3=O)CC2)cc1 (racemic) | inactive | Non-toxic | Non-toxic | Non-toxic |  | Non-toxic |  | inactive | inactive | inactive |  | inactive |  | 9.6 | 32.5 | 49 | -3 |
